“And” between values parts separate entries of the source, which are not always exact repeats. Identical values can stand only once.
How the values were obtained:
Rattus norvegicus [1] = assay: Partial remission in DMBA-induced hormone dependent mammary carcinoma tumor bearing rats at 2 mg/kg in 9 animals; assay type: functional
In short: (§1)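 Sprague-Dawley rats bearing established DMBA-induced mammary carcinomas that arose 5–10 weeks after DMBA. Dosed sc as one daily dose Monday to Thursday and a double dose on Friday. Controls got vehicle alone. Tumor area was followed over treatment.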

Rattus norvegicus [2] = assay: Static unchanged DMBA-induced hormone dependent mammary carcinoma tumors in rats at 2 mg/kg in 9 animals; assay type: functional; in short: as §1
Rattus norvegicus [3] = assay: Percent complete remission of DMBA-induced hormone dependent mammary carcinoma in rats at 2 mg/kg in 9 animals; assay type: functional; in short: as §1
Rattus norvegicus [4] = assay: Progressive DMBA-induced hormone dependent mammary carcinoma tumors in rats at 2 mg/kg in 9 animals; assay type: functional; in short: as §1
Rattus norvegicus [5] = assay: Initial DMBA-induced hormone dependent mammary carcinoma tumors in rats at 6 mg/kg; assay type: functional; in short: as §1
Rattus norvegicus [6] = assay: Change in tumor area DMBA-induced hormone dependent mammary carcinoma tumor bearing rats at 2 mg/kg after 28 day therapy in 9 animals
Rattus norvegicus [7] = assay: New tumor development in DMBA-induced hormone dependent mammary carcinoma in rats at 6 mg/kg; assay type: functional; in short: as §1
Rattus norvegicus [8] = assay: Change in body weight of DMBA-induced hormone dependent mammary carcinoma tumor bearing rats at 2 mg/kg after 7 day therapy in 9 animals; assay type: functional
MDA-MB-231 [9] = assay: Growth inhibition of hormone independent MDA-MB 231 human breast cancer cells at 5x10E-6M
[10] = molecular target: T1, Estrogen receptor (Mus musculus) (UniProt O08537+P19785); assay: Estrogenic activity in mouse uterotrophic assay at 0.2 ug as uterus dry weight (mg)/body weight (g) *100; assay type: functional, tissue-based
In short: (§2)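 Mouse uterotrophic test with the compound alone given sc on 3 consecutive days (dose per animal). Uterus dry weight (mg)/body weight (g) × 100 was measured 24 h after the last injection, as mean ± SD of 10 animals. Significance by Wilcoxon–Mann–Whitney U test.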

[11] = molecular target: T1, Estrogen receptor (Mus musculus); assay: Anti-estrogenic activity in mouse uterotrophic assay at 25 ug as uterus dry weight (mg)/body weight (g) *100; assay type: functional, tissue-based
In short: (§3)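 Mice dosed sc on 3 consecutive days (dose per animal), together with […] estrone per animal per day. Uterus dry weight (mg)/body weight (g) × 100 was taken 24 h after the last injection, as mean ± SD of 10 animals. Significance by Wilcoxon–Mann–Whitney U test.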

Rattus norvegicus [12] = assay: Initial DMBA-induced hormone dependent mammary carcinoma tumors in rats at 2 mg/kg; assay type: functional; in short: as §1
[13] = molecular target: T1, Estrogen receptor (Mus musculus); assay: Anti-estrogenic activity in mouse uterotrophic assay at 0.04 ug as uterus dry weight (mg)/body weight (g) *100; assay type: functional, tissue-based; conditions: in the assay text read “at 1 ug” for “at 0.04 ug”; in short: as §3
MDA-MB-231 [14] = assay: Inhibition of [3H]thymidine incorporation into hormone independent MDA-MB 231 human breast cancer cells at 1*10^-5 M; assay type: functional
In short: (§4)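 MDA-MB 231 cells grown in McCoy 5a with 10% newborn calf serum and gentamycin. Replicate plates were switched to 5% serum 1 h before the run. Compounds were added in Me2SO (final 0.1%). Read-out was [3H]thymidine incorporation into TCA-precipitable material.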

[15] = molecular target: T1, Estrogen receptor (Mus musculus); assay: Estrogenic activity in mouse uterotrophic assay at 5 ug as uterus dry weight (mg)/body weight (g) *100; assay type: functional, tissue-based; in short: as §2
[16] = molecular target: T1, Estrogen receptor (Mus musculus); assay: Anti-estrogenic activity in mouse uterotrophic assay at 0.2 ug as uterus dry weight (mg)/body weight (g) *100; assay type: functional, tissue-based; conditions: in the assay text read “at 5 ug” for “at 0.2 ug”; in short: as §3
[17] = molecular target: T1, Estrogen receptor (Mus musculus); assay: Estrogenic activity in mouse uterotrophic assay at 25 ug as uterus dry weight (mg)/body weight (g) *100; assay type: functional, tissue-based; in short: as §2
[18] = molecular target: T1, Estrogen receptor (Mus musculus); assay: Anti-estrogenic activity in mouse uterotrophic assay at 5 ug as uterus dry weight (mg)/body weight (g) *100; assay type: functional, tissue-based; in short: as §3
MDA-MB-231 [19] = assay: (§5) Inhibition of [3H]thymidine incorporation into hormone independent MDA-MB 231 human breast cancer cells at 1x10E-6M; assay type: functional; in short: as §4
Rattus norvegicus [20] = assay: New tumor development in DMBA-induced hormone dependent mammary carcinoma in rats at 18 mg/kg; assay type: functional; in short: as §1
Rattus norvegicus [21] = assay: New tumor development in DMBA-induced hormone dependent mammary carcinoma in rats at 2 mg/kg; assay type: functional; in short: as §1
[22] = molecular target: T1, Estrogen receptor (Mus musculus); assay: Estrogenic activity in mouse uterotrophic assay at 0.04 ug as uterus dry weight (mg)/body weight (g) *100; assay type: functional, tissue-based; in short: as §2
MDA-MB-231 [23] = assay: Inhibition of [3H]thymidine incorporation into hormone independent MDA-MB 231 human breast cancer cells at 1x10E-5 M; assay type: functional; in short: as §4
MDA-MB-231 [24] = assay: Inhibition of [3H]-thymidine incorporation into hormone independent MDA-MB 231 human breast cancer cells at 5x10E-6M; assay type: functional; in short: as §4
MDA-MB-231 [25] = assay: Growth inhibition of hormone independent MDA-MB 231 human breast cancer cells at 1x10E-5 M
[26] = molecular target: T1, Estrogen receptor (Mus musculus); assay: Estrogenic activity in mouse uterotrophic assay at 1 ug as uterus dry weight (mg)/body weight (g) *100; assay type: functional, tissue-based; in short: as §2
[27] = molecular target: T1, Estrogen receptor (Mus musculus); assay: Estrogenic activity in mouse uterotrophic assay at 125 ug as uterus dry weight (mg)/body weight (g) *100; assay type: functional, tissue-based; in short: as §2
[28] = molecular target: T1, Estrogen receptor (Mus musculus); assay: Percent inhibition in anti-uterotrophic assay in mice at 0.2 ug; assay type: functional; conditions: in the assay text read “at 5 ug” for “at 0.2 ug”; in short: as §3
[29] = molecular target: T1, Estrogen receptor (Mus musculus); assay: Percent inhibition in anti-uterotrophic assay in mice at 5 ug; assay type: functional; in short: as §3
MDA-MB-231 [30] = assay: Inhibition of [3H]thymidine incorporation into hormone independent MDA-MB 231 human breast cancer cells at 5x10E-6M; assay type: functional; in short: as §4
[31] = molecular target: T1, Estrogen receptor (Mus musculus); assay: Anti-estrogenic activity in mouse uterotrophic assay at 1 ug as uterus dry weight (mg)/body weight (g) *100; assay type: functional, tissue-based; in short: as §3
MDA-MB-231 [32] = assay: (§6) Inhibition of [3H]thymidine incorporation into hormone independent MDA-MB 231 human breast cancer cells at 2x10E-6M; assay type: functional; in short: as §4
MDA-MB-231 [33] = assay: as §6; assay type: functional; in short: as §4; remark: listed apart in the source
Rattus norvegicus [34] = assay: Initial DMBA-induced hormone dependent mammary carcinoma tumors in rats at 18 mg/kg; assay type: functional; in short: as §1
[35] = molecular target: T1, Estrogen receptor (Mus musculus); assay: Percent inhibition in anti-uterotrophic assay in mice at 25 ug; assay type: functional; in short: as §3
[36] = molecular target: T1, Estrogen receptor (Mus musculus); assay: Percent inhibition in anti-uterotrophic assay in mice at 1 ug; assay type: functional; in short: as §3
MDA-MB-231 [37] = assay: as §5; assay type: functional; in short: as §4; remark: listed apart in the source
[38] = molecular target: T1, Estrogen receptor (Mus musculus); assay: Percent inhibition in anti-uterotrophic assay in mice at 0.04 ug; assay type: functional; conditions: in the assay text read “at 1 ug” for “at 0.04 ug”; in short: as §3
[39] = molecular target: T1, Estrogen receptor (Mus musculus); assay: Anti-estrogenic activity in mouse uterotrophic assay at 125 ug as uterus dry weight (mg)/body weight (g) *100; assay type: functional, tissue-based; in short: as §3
[40] = molecular target: T1, Estrogen receptor (Mus musculus); assay: Anti-estrogenic activity in mouse uterotrophic assay at 625 ug as uterus dry weight (mg)/body weight (g) *100; assay type: functional, tissue-based; in short: as §3
[41] = molecular target: T1, Estrogen receptor (Mus musculus); assay: Percent inhibition in anti-uterotrophic assay in mice at 625 ug; assay type: functional; in short: as §3
Rattus norvegicus [42] = assay: Change in tumor area DMBA-induced hormone dependent mammary carcinoma tumor bearing rats at 2 mg/kg after 7 day therapy in 9 animals; assay type: functional; conditions: in the assay text read “28 day” for “7 day”; in short: as §1
[43] = molecular target: T1, Estrogen receptor (Mus musculus); assay: Percent inhibition in anti-uterotrophic assay in mice at 125 ug; assay type: functional; in short: as §3
[44] = molecular target: T1, Estrogen receptor (Mus musculus); assay: Estrogenic activity in mouse uterotrophic assay at 625 ug as uterus dry weight (mg)/body weight (g) *100; assay type: functional, tissue-based; in short: as §2

T1 sequence (O08537 whole entry, looked up): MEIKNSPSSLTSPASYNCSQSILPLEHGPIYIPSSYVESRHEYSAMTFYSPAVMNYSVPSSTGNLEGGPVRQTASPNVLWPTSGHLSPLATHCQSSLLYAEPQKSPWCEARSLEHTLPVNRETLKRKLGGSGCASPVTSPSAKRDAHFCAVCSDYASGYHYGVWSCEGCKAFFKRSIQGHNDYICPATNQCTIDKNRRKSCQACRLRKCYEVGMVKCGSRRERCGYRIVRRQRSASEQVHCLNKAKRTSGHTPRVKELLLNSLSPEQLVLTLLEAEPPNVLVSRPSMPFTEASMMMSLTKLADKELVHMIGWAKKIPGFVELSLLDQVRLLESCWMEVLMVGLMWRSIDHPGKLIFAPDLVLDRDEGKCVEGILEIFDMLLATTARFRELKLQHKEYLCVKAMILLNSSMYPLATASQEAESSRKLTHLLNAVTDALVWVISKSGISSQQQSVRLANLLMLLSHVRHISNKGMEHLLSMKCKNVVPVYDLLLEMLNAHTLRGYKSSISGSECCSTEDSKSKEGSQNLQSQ
T1 sequence (P19785 whole entry, looked up): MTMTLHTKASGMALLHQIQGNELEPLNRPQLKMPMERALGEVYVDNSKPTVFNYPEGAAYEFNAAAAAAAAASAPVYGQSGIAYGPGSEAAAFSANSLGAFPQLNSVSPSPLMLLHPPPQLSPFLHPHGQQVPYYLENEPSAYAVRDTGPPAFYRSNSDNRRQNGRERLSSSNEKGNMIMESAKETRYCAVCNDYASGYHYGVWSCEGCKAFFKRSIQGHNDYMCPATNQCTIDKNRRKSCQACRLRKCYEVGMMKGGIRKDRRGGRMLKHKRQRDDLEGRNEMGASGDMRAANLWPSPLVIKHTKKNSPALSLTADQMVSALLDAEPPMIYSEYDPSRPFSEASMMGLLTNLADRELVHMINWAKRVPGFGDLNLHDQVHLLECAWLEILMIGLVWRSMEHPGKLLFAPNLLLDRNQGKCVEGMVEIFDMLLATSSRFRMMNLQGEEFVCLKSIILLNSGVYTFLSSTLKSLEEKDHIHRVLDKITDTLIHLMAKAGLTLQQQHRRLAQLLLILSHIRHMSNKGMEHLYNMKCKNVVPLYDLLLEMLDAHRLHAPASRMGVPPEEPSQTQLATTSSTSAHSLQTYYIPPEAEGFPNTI

CCCn1c(-c2c(Cl)cc(O)cc2Cl)cc2c(Cl)cc(O)cc21
Partial remission (Rattus norvegicus [1]): 19%
Static remission (Rattus norvegicus [2]): 50%
Complete remission (Rattus norvegicus [3]): 8%
Progressive tumors (Rattus norvegicus [4]): 23%
No. of tumors (Rattus norvegicus [5]): 17
Change (Rattus norvegicus [6]): 57%
New tumors (Rattus norvegicus [7]): 9
Change (Rattus norvegicus [8]): 0%

CCn1c(-c2c(Cl)cc(O)cc2Cl)cc2c(Cl)cc(O)cc21
T/C (MDA-MB-231 [9]): 51%
Effect [10]: 21.7
Effect [11]: 39.3
No. of tumors (Rattus norvegicus [12]): 22
Effect [13]: 48.7
T/C (MDA-MB-231 [14]): 16%
Partial remission (Rattus norvegicus [1]; 2 mg/kg): 14% and 15% and 24%
Effect [15]: 22.2
Effect [16]: 46.3
Effect [17]: 45.8
Effect [18]: 46.3
T/C (MDA-MB-231 [19]): 98%
Complete remission (Rattus norvegicus [3]; 2 mg/kg): 43% and 62% and 56%
New tumors (Rattus norvegicus [20]): 5
New tumors (Rattus norvegicus [21]): 15
Effect [22]: 19.8
Cell no./dish x10E3 (MDA-MB-231 [23]): 6.6 cpm/dish x10E3
Cell no./dish x10E5 (MDA-MB-231 [23]): 2.71
Progressive tumors (Rattus norvegicus [4]; 2 mg/kg): 24% and 15% and 16%
Cell no./dish x10E5 (MDA-MB-231 [24]): 5.44
No. of tumors (Rattus norvegicus [5]): 22
T/C (MDA-MB-231 [25]): 25%
Effect [26]: 21.5
Effect [27]: 40.6
New tumors (Rattus norvegicus [7]): 4
inhibition [28]: 2%
inhibition [29]: 2%
Change (Rattus norvegicus [8]; 2 mg/kg): 2% and 1% and 0%
T/C (MDA-MB-231 [30]): 14%
[3H]thymidine incorporation (MDA-MB-231 [30]): 5.8 cpm/dish x10E3
Effect [31]: 48.7
T/C (MDA-MB-231 [32]): 88%
Cell no./dish x10E3 (MDA-MB-231 [33]): 36.2 cpm/dish x10E3
Cell no./dish x10E5 (MDA-MB-231 [33]): 9.38
T/C (MDA-MB-231 [33]): 88%
No. of tumors (Rattus norvegicus [34]): 20
inhibition [35]: 25%
inhibition [36]: -7%
Cell no./dish x10E3 (MDA-MB-231 [37]): 40.2 cpm/dish x10E3
Cell no./dish x10E5 (MDA-MB-231 [37]): 11.35
T/C (MDA-MB-231 [37]): 106%
inhibition [38]: -7%

Cn1c(-c2c(Cl)cc(O)cc2Cl)cc2c(Cl)cc(O)cc21
Effect [39]: 37.7
Effect [11]: 42.7
T/C (MDA-MB-231 [14]): 5%
Partial remission (Rattus norvegicus [1]): 28%
Effect [15]: 18.2
Effect [40]: 39.6
inhibition [41]: 24%
Change (Rattus norvegicus [42]): 24%
Effect [17]: 26
Static remission (Rattus norvegicus [2]): 25%
Effect [18]: 45.4
T/C (MDA-MB-231 [19]): 88%
Complete remission (Rattus norvegicus [3]): 19%
Cell no./dish x10E3 (MDA-MB-231 [23]): 2.2 cpm/dish x10E3
Cell no./dish x10E5 (MDA-MB-231 [23]): 4.12
Progressive tumors (Rattus norvegicus [4]): 28%
inhibition [43]: 30%
No. of tumors (Rattus norvegicus [5]): 19
T/C (MDA-MB-231 [25]): 38%
Effect [26]: 16
Effect [27]: 34.4
New tumors (Rattus norvegicus [7]): 24
inhibition [29]: 5%
Change (Rattus norvegicus [8]): -2%
Effect [31]: 48.5
Effect [44]: 40.1
inhibition [35]: 14%
inhibition [36]: -6%
Cell no./dish x10E3 (MDA-MB-231 [37]): 36.4 cpm/dish x10E3
Cell no./dish x10E5 (MDA-MB-231 [37]): 10.12
T/C (MDA-MB-231 [37]): 95%
